What was measured:
[1] = molecular target: Histamine H2 receptor (Cavia porcellus, UniProt P47747); test: Agonist activity at guinea pig histamine H2 receptor stably transfected in HEK293T cells co-expressing NlucN-mGs/gpH2R-NlucC by mini-G protein recruitment assay; type: functional, cell-based
[2] = molecular target: T1, D(4) dopamine receptor (Homo sapiens, UniProt P21917); test: Displacement of [3H]N-methylspiperone from human D4.4 receptor stably expressed in HEK293T cells co-expressing ElucN-betaarr2 hD4.4R-ELuc incubated for 60 mins by scintillation counting analysis; type: cell-based
T1 sequence (P21917 whole entry): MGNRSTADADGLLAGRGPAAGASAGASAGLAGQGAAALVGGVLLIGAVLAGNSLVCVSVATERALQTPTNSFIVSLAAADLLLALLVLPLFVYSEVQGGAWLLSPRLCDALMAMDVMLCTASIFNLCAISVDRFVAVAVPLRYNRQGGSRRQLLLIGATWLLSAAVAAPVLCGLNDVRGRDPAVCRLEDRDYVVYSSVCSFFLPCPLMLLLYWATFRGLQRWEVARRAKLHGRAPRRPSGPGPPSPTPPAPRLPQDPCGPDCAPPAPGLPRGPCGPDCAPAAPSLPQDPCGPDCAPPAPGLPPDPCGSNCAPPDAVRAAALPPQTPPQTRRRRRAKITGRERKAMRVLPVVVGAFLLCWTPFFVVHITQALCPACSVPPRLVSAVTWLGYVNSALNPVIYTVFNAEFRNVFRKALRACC

[3] = molecular target: Muscarinic acetylcholine receptor M3 (Homo sapiens, UniProt P20309); test: Displacement of [3H]N-methylscopolamine from human muscarinic acetylcholine M3 receptor stably expressed in CHO cells by radioligand competition binding based analysis; type: cell-based
Muscarinic acetylcholine receptor M3, sequence (P20309 whole entry): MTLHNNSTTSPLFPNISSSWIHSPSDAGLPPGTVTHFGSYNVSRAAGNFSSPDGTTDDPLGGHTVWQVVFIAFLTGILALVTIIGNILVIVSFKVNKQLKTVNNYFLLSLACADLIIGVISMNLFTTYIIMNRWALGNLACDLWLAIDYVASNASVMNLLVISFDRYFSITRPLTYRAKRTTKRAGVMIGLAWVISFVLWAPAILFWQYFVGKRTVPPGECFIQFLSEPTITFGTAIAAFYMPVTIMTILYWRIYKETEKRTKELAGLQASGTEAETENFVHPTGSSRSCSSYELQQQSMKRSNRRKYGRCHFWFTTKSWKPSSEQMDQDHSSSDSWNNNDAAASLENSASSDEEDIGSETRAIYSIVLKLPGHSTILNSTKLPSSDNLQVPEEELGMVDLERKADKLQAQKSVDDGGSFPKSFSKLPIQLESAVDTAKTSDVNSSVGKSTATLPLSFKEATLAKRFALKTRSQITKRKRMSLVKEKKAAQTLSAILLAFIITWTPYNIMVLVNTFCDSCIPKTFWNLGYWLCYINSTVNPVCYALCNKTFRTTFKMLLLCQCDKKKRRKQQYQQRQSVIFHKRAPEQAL
Method in brief: (§1)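 Whole CHO cells stably expressing hM1–hM5, competed against [3H]N-methylscopolamine. Kd/applied concentrations in nM: M1 0.17/0.2, M2 0.10/0.2, M3 0.12/0.2, M4 0.052/0.1, M5 0.20/0.3.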

[4] = molecular target: T2, Muscarinic acetylcholine receptor M1 (Homo sapiens, UniProt P11229); test: Displacement of [3H]N-methylscopolamine from human muscarinic acetylcholine M1 receptor stably expressed in CHO cells by radioligand competition binding based analysis; type: cell-based; method in brief: as §1
T2 sequence (P11229 whole entry): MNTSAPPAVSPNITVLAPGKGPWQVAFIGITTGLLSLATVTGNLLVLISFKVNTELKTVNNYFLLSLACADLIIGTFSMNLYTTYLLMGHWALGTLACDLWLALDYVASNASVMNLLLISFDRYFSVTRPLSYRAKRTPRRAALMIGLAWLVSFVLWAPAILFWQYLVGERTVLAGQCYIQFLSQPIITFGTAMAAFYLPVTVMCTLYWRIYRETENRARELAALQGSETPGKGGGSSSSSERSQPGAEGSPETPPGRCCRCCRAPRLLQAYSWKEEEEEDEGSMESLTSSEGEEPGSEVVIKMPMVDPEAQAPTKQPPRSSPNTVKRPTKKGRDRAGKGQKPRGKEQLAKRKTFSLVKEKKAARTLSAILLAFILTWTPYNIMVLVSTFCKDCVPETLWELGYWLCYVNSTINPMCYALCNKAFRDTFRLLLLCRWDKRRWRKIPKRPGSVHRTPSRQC

[5] = molecular target: T3, Muscarinic acetylcholine receptor M4 (Homo sapiens, UniProt P08173); test: Displacement of [3H]N-methylscopolamine from human muscarinic acetylcholine M4 receptor stably expressed in CHO cells by radioligand competition binding based analysis; type: cell-based; method in brief: as §1
T3 sequence (P08173 whole entry): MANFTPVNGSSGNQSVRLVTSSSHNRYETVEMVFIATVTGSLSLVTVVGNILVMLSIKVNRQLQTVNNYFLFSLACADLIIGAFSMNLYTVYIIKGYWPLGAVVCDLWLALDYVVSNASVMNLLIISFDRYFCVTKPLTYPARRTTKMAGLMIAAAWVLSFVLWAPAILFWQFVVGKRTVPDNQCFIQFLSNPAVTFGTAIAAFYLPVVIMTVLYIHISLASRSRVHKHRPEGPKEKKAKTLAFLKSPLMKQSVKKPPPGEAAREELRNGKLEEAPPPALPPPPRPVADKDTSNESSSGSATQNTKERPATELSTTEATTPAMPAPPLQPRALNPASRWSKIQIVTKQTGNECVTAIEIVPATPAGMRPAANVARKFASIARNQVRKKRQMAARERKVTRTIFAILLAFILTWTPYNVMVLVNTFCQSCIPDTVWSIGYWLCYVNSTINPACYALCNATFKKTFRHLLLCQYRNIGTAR

[6] = molecular target: T4, Muscarinic acetylcholine receptor M5 (Homo sapiens, UniProt P08912); test: Displacement of [3H]N-methylscopolamine from human muscarinic acetylcholine M5 receptor stably expressed in CHO cells by radioligand competition binding based analysis; type: cell-based; method in brief: as §1
T4 sequence (P08912 whole entry): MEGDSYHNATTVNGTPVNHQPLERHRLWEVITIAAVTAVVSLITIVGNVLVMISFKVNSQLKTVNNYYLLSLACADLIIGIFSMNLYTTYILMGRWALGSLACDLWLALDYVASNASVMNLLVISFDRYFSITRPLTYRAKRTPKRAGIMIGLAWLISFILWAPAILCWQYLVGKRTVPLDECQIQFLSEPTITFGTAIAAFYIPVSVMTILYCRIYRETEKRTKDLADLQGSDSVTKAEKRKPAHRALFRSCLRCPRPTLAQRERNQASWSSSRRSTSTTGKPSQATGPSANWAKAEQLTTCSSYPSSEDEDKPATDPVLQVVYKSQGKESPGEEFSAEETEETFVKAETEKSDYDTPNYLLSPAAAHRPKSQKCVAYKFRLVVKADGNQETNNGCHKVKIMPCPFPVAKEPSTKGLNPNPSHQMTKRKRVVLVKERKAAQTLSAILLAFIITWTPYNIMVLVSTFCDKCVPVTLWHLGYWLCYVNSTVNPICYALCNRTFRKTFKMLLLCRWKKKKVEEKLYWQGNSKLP

[7] = molecular target: T5, 5-hydroxytryptamine receptor 1A (Homo sapiens, UniProt P08908); test: Displacement of […] from human 5HT1A stably expressed in HEK293T cell membrane incubated for 2 hrs by scintillation counting analysis; type: cell membranes
T5 sequence (P08908 whole entry): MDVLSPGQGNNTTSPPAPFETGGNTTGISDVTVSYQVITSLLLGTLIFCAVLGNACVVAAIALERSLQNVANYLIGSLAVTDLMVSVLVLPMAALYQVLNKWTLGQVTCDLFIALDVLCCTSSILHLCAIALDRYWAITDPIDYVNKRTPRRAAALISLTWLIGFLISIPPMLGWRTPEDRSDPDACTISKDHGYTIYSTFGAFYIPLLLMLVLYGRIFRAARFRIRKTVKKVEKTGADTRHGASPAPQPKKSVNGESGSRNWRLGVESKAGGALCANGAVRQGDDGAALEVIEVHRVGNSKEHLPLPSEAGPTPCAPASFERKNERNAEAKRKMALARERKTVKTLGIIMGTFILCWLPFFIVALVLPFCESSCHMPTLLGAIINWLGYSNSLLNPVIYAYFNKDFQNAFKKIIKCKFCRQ

Histamine H2 receptor, sequence (P47747 whole entry): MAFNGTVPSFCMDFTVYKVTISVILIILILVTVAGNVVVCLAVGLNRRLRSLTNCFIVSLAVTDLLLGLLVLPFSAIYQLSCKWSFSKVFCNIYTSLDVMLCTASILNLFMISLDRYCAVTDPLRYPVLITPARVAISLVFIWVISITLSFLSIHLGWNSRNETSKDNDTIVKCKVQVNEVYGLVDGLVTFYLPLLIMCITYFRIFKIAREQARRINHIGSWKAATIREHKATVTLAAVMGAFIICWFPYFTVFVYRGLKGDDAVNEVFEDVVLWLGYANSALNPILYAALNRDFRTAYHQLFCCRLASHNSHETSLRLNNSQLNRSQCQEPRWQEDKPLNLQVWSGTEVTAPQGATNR

| SMILES | EC50 [1] [pM] | Kd [2] [pM] | pKi [2] | Kd [3] [pM] | pKi [3] | Kd [4] [pM] | pKi [4] | Kd [5] [pM] | pKi [5] | Kd [6] [pM] | pKi [6] | Kd [7] [pM] | pKi [7] |
| --- | --- | --- | --- | --- | --- | --- | --- | --- | --- | --- | --- | --- | --- |
| N/C(=N\C(=O)NCc1ccccc1)NCCCc1nnc(N)s1 | 2190 | 78 | 6.17 | 120 | < 5 | 170 | < 5 | 52 | > 5.5 | 200 | > 5 | 80 | 4.56 |
| CCCCCNC(=O)/N=C(\N)NCCCc1nnc(N)s1.O=C(O)C(F)(F)F.O=C(O)C(F)(F)F | 4370 | 78 | 5.65 | 120 | < 5 | 170 | < 5 | 52 | < 5 | 200 | > 5 | 80 | 4.49 |
| C[C@@H](NC(=O)/N=C(\N)NCCCc1ncn[nH]1)c1ccccc1 | 16200 | 78 | 5.18 | 120 | < 5 | 170 | < 5 | 52 | > 5 | 200 | < 5 | 80 | 4.29 |
| CCCCCNC(=O)/N=C(\N)NCCCc1sc(N)nc1C | – | 78 | 6.96 | 120 | < 5 | 170 | < 5 | 52 | < 5 | 200 | > 5 | 80 | 5.18 |

Reference: ChEMBL document CHEMBL5149991 (J Med Chem, 2021)
